Results pooled from the literature.
Lines come from different studies, so protocols differ.
Target: Aurora kinase A (AURKA, Homo sapiens, UniProt O14965)
Sequence (O14965 1-403, as in one of the studies): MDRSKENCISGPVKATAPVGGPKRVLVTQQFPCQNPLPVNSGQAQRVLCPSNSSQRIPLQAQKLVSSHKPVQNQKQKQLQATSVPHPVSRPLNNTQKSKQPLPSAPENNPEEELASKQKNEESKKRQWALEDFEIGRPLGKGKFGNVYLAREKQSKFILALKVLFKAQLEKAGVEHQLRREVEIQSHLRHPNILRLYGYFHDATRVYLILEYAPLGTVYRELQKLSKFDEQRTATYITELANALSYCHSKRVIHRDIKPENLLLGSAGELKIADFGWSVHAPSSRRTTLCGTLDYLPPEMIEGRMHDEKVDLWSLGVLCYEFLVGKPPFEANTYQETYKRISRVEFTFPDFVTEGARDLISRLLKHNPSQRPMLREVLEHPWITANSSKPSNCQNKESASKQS

The inhibition of `CCN(CC)CCNC(=O)c1c(C)[nH]c(/C=C2\C(=O)Nc3ccc(F)cc32)c1C` is reported as 84% (enzyme activity; inhibitor; 10 µM).
`CS(=O)(=O)Nc1cccc(-c2csc(NC(=O)CSc3nc4nccnc4c(=O)n3CCc3ccccc3)n2)c1` has an inhibition of 0% (enzyme activity; inhibitor; 10 µM).
For `O=C(Nc1cnn(-c2csc(C(=O)NC3COC3)c2)c1)Nc1c(F)cccc1Cl`, the remaining activity was 83.1% (enzyme activity; inhibitor; 5 µM).
For `COc1cc(/C=C/C(=O)CC(=O)/C=C/c2ccc(O)c(OC)c2)ccc1O`, the activity vs control was 85% (enzyme activity; inhibitor; 1 µM).
With `CCCOc1ccc(OC)c(F)c1C(=O)c1ccc(C(=O)N[C@@H]2CNC[C@H]2NC(=O)c2ccc3[nH]ncc3c2)cc1` the remaining activity was 33% (enzyme activity; inhibitor; 10 µM).
The remaining binding of `CCC(=N\O)/C(C)=C/c1ccc(F)cc1` is reported as 100% (cell-free assay; competition with immobilised ligand; 1 µM).
`Cn1c(=O)n(-c2ccc(C(C)(C)C#N)cc2)c2c3cc(-c4cnc5ccccc5c4)ccc3ncc21` gave a remaining activity of 104% (enzyme activity; inhibitor; 10 µM).
The inhibition of `CNC(=O)c1cc(Oc2ccc(NC(=O)Nc3ccc(Cl)c(C(F)(F)F)c3)cc2)ccn1` is reported as 86% (enzyme activity; inhibitor; 10 µM).
For `CC(C)(C)c1nc(-c2cccc(NS(=O)(=O)c3c(F)cccc3F)c2F)c(-c2ccnc(N)n2)s1`, the remaining activity was 102% (enzyme activity; inhibitor; radiometric; 1 µM).
`Cc1[nH]c(/C=C2\C(=O)Nc3ccc(F)cc32)c(C)c1C(=O)N[C@H]1CCN(C(=O)N(C)C)C1` gave a remaining activity of 82% (enzyme activity; inhibitor; 0.1 µM).
For `CC(C)(O)c1cncc(-c2nc3ccc(F)cc3n2C2CC2)c1`, the remaining binding was 94% (cell-free assay; competition with immobilised ligand; 1 µM).
The activity vs control of `Cc1cc(NC(=O)c2cccc3cc(-c4cccc5[nH]nc(N)c45)ccc23)ccc1F` is reported as 95% (enzyme activity; inhibitor; 0.1 µM).
For `O=Nc1c(-c2c(O)[nH]c3ccccc23)[nH]c2ccccc12`, the remaining signal was 21.3% (cell-free assay; 0.5 µM).
`CCN(CC)c1ccc(C2=NNC(=O)CC2C)cc1[N+](=O)[O-]` (centres unmarked) has a remaining activity of 93% (enzyme activity; inhibitor; 10 µM).
With `CCN(CC)CCNC(=O)c1c(C)[nH]c(/C=C2\C(=O)Nc3ccc(F)cc32)c1C` the remaining activity was 43% (enzyme activity; inhibitor; 1 µM).
The activity vs control of `CC(C)c1ccc(NC(=O)c2cccs2)c(-c2nc3ccccc3[nH]c2=O)c1` is reported as 83% (enzyme activity; inhibitor; 1 µM).
`CC1=C(C#N)C(c2ccc3c(c2)c(NC(=O)c2ccccc2C)nn3C)C(C#N)=C(C)N1` gave a remaining binding of 61% (cell-free assay; competition with immobilised ligand; 1 µM).
With `COc1cc2ncnc(Nc3ccc(Oc4ccccc4)cc3C)c2cc1OC` the inhibition was 8% (enzyme activity; inhibitor; 1 µM).
For `O=C(N1CCS(=O)(=O)CC1)N1C[C@H](c2ccc(OC(F)(F)F)cc2)C[C@H](c2nc(C3CC3)no2)C1`, the remaining binding was 100% (cell-free assay; competition with immobilised ligand; 1 µM).
For `O=C1NC(=O)c2cc(Nc3ccc(F)cc3)c(Nc3ccc(F)cc3)cc21`, the remaining signal was 92.7% (cell-free assay; 0.5 µM).
With `CS(=O)(=O)c1cc(C2(NC(=O)c3cncc4c3cnn4-c3ccc(F)cc3)CC2)ccn1` the remaining binding was 89% (cell-free assay; competition with immobilised ligand; 1 µM).
With `COc1cc(Nc2cnc(C#N)c(O[C@H](C)CN(C)C)n2)ncc1-c1cnn(C)c1` the remaining activity was 48% (enzyme activity; inhibitor; radiometric; 10 µM).
`CNc1cc(Oc2cc(C(=O)Nc3cc(N4CCN(C)CC4)cc(C(F)(F)F)c3)ccc2C)ncn1` gave an inhibition of -45.4% (target engagement in cells; inhibitor; chemoproteomics; Huh-7; 1 µM).
With `COc1cc2nccc(Oc3ccc(NC(=O)c4c5n(n(-c6ccc(F)cc6)c4=O)CCCC5)cc3)c2cc1OC` the inhibition was -3% (enzyme activity; inhibitor; 0.1 µM).
The remaining signal of `N#CCCc1ccc2c(c1)-c1[nH]c3ccc([N+](=O)[O-])cc3c1CC(=O)N2` is reported as 78.7% (cell-free assay; 0.5 µM).
The remaining binding of `C[C@@H]1CN(c2cc(-c3n[nH]c4ccc(OC5(C)CC5)cc34)ncn2)C[C@H](C)O1` is reported as 94% (cell-free assay; competition with immobilised ligand; 0.1 µM).
`CNC(=O)c1ccccc1Nc1cc(Nc2ccc(N3CCOCC3)cc2OC)ncc1C(F)(F)F` gave an inhibition of > 50% (enzyme activity; inhibitor; 1 µM).
`CN1CC(Oc2cnc(C#N)cc2-c2ccn3nc(NC(=O)C4CC4)cc3c2)C1` gave an inhibition of 6% (enzyme activity; inhibitor; 1 µM).
`CS(=O)(=O)N1CCCC(NC(=O)[C@H](CCC2CCCCC2)NC(=O)c2ccc(CNC(=O)c3cnc4ccccn34)cc2)C1` (some centres unmarked) gave a remaining binding of 100% (cell-free assay; competition with immobilised ligand; 0.1 µM).
For `CNc1cccc2cc(C(=O)Nc3ccc(C(=O)O)cc3)c(=O)[nH]c12`, the inhibition was 16% (enzyme activity; inhibitor; 10 µM).
For `Cc1cc(NC(=O)c2cccc(S(F)(F)(F)(F)F)c2)cc(-n2ccn3nc(-c4cccnc4)cc23)c1`, the remaining binding was 84.9% (cell-free assay; competition with immobilised ligand; 1 µM).
For `Cc1ccc(Nc2nccc(N(C)c3ccc4c(C)n(C)nc4c3)n2)cc1S(N)(=O)=O`, the inhibition was 99% (enzyme activity; inhibitor; 10 µM).
